# Laboratory results as given in PMC10983000 (Journal of Medicinal Chemistry, 2024).
# How the values were obtained:
# [1] = system: pAKT in SKBR3 (PI3Kα^WT) cells; assay: pAKT AlphaLISA assay, SKBR3; assay type: cell-based; conditions: Homo sapiens, SK-BR-3, 24 h, read-out: pAKT AlphaLISA IC50 SKBR3
# [2] = system: pAKT in T47D (PI3Kα^H1047R) cells; assay: pAKT AlphaLISA assay, T47D; assay type: cell-based; conditions: for IC50: Homo sapiens, T47D, 24 h, read-out: pAKT AlphaLISA IC50 T47D, T47D (PI3Kα^H1047R), inhibition of pAKT formation after 24 h of treatment
# [3] = system: T47D (PI3Kα^H1047R) cells; assay: Viability assay; assay type: cell-based; conditions: for viability selectivity 1047R/WT IC50: T47D vs SKBR3 viability IC50
# [4] = Intrinsic clearance in human hepatocytes; assay type: in vitro ADME
# [5] = Intrinsic clearance in dog hepatocytes; assay type: in vitro ADME
# Outline: (§1)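 CLint was derived by scaling in vitro half-lives measured in pooled hepatocytes.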
# [6] = Intrinsic clearance in rat hepatocytes; assay type: in vitro ADME
# Outline: as §1
# [7] = system: pAKT in HCC1954 tumors (PI3Kα^H1047R); assay: Single dose pharmacodynamic study, HCC1954 tumor model; assay type: in vivo, mouse; conditions: PO 100 or 300 mg/kg single dose
# Outline: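 Mice carried xenografts of HCC1954, an ER-/HER2+ human breast tumour line with endogenous PI3Kα H1047R. They received a single dose of test compound, and tumour pAKT modulation was measured at 1 h and at 8 h post dose.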
# Mouse pharmacokinetics = assay type: in vivo, CD-1 Mouse
# Rat pharmacokinetics = assay type: in vivo; conditions: male, Sprague-Dawley, plasma, iv, 3 mg/kg
# [8] = Intrinsic clearance in mouse hepatocytes; assay type: in vitro ADME
# Outline: as §1
# [9] = Metabolite ID in human hepatocytes; assay type: in vitro ADME
Compound,IC50 [1] [nM],IC50 [2] [nM],further results
"Cc1cc([C@@H](C)Nc2ccccc2C(=O)O)c2oc(N3CCC(C)(C)CC3)c(C)c(=O)c2c1 [Compound 4, reference compound]",3180,3,–
"Cc1ccccc1C1NC(=O)c2cc(NC3COC3)cc(NC(=O)c3csc4ccccc34)c21 (stereo not shown) [Compound 5, reference compound]",115,332,–
Cc1cc([C@@H](C)Nc2ccccc2C(=O)O)c2nc(N3CCCCC3)cc(=O)n2c1 [Compound 7],5890,78,viability selectivity 1047R/WT IC50 [3]: > 9
Cc1cc([C@@H](C)Nc2ccccc2C(=O)O)c2nc(N3CCCCC3)c(C)c(=O)n2c1 [Compound 8],1460,3,viability selectivity 1047R/WT IC50 [3]: > 83
Cc1cc(C(C)Nc2ccccc2C(=O)O)c2nc(N3CCC(C)(C)CC3)n(C)c(=O)c2c1 (stereo not shown) [Compound 9],–,179,fold decrease in potency (viability) compared to compound 4 ([3]; T47D viability): 39 fold
Cc1cc(C(C)Nc2ccccc2C(=O)O)c2nc(N3CCCCC3)ncc2c1 (stereo not shown) [Compound 10],–,2540,–
Cc1cc([C@@H](C)Nc2ccccc2C(=O)O)c2nc(N3CCCCC3)c(F)c(=O)n2c1 [Compound 11],> 10000,0.3,–
Cc1cc([C@@H](C)Nc2ccccc2C(=O)O)c2nc(N3CCCCC3)c(C#N)c(=O)n2c1 [Compound 12],4740,1,fold more stable in human hepatocytes than 8 ([4]; Clint human hepatocytes): 4 fold; fold more potent than 8 ([2]; pAKT T47D): 3 fold
Cc1cc([C@@H](C)Nc2ccccc2C(=O)O)c2nc(N3CCCCC3)c(C(F)(F)F)c(=O)n2c1 [Compound 13],> 10000,28,–
Cc1cc([C@@H](C)Nc2ccccc2C(=O)O)c2nc(N3CCCCC3)c(C(N)=O)c(=O)n2c1 [Compound 14],> 10000,> 10000,–
"Cc1cc([C@@H](C)Nc2ccccc2C(=O)O)c2nc(N3CCC(F)(F)CC3)c(C#N)c(=O)n2c1 [Compound 17, (R)-2-((1-(3-Cyano-2-(4,4-difluoropiperidin-1-yl)-7-methyl-4-oxo-4H-pyrido[1,2-a]pyrimidin-9-yl)ethyl)amino)benzoic Acid]",–,–,"CLint scaled [5]: 104 mL/min/kg; fold decrease of intrinsic clearance in human hepatocytes compared to 12 [4]: 3 fold; CLint scaled [6]: 70 mL/min/kg; pAKT inhibition after oral dosing [7]: negligible inhibition of pAKT; clearance (Mouse pharmacokinetics; female, CD-1, mouse, plasma, iv, 3 mg/kg): 180 mL/min/kg; bioavailability in rodents (Mouse pharmacokinetics; rodents (mouse and rat)): 48–57 %F; clearance (Rat pharmacokinetics): 46 mL/min/kg; CLint scaled [8]: 304 mL/min/kg; metabolite identified in human hepatocytes [9]: glucuronidation of the benzoic acid was the only discernible metabolite"
Cc1cc([C@@H](C)Nc2ccccc2C(=O)O)c2nc(C3CCC(F)(F)CC3)c(C#N)c(=O)n2c1 [Compound 19],–,–,"fold loss in potency in T47D cellular viability assay ([3]; on replacing the piperidine nitrogen (4,4-difluorocyclohexane)): 5 fold"
Cc1cc([C@@H](C)Nc2ccc(Cl)cc2C(=O)O)c2nc(N3CCC(F)(F)CC3)c(C#N)c(=O)n2c1 [Compound 24],–,15,–
